Experimental data taken from ChEMBL document CHEMBL3272319, “Alkyl streptozotocin analogues with improved biological activities” (J Med Chem, 1976).
In brackets after ≈: the same amount, converted by molar mass.

Experiments:
Bacillus subtilis = experiment: Antibacterial activity against Bacillus subtilis ATCC 6633 assessed as growth inhibition after 18 hrs by broth dilution method; assay type: functional; settings: ATCC 6633, 18 h
Procedure, shortened: (§1)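 Twofold serial dilutions in heart infusion broth. Inoculum was a 24-h heart infusion broth culture diluted 100-fold in physiological saline. Tubes incubated 30 °C for 18 h; the table footnote gives 32 °C for 24 h. MIC in µg/ml is the lowest level giving complete growth inhibition.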

Escherichia coli = experiment: Antibacterial activity against Escherichia coli NIHJ JC-2 assessed as growth inhibition after 18 hrs by broth dilution method; assay type: functional; settings: NIHJ JC-2, 18 h; procedure, shortened: as §1
Mus musculus [1] = experiment: Toxicity in ICR mouse allografted with mouse S180A assessed as mortality at 100 mg/kg, ip qd for 5 days; assay type: organism-based; design: dose 100 mg/kg, route intraperitoneal; settings: in vivo, 120 h
Procedure, shortened: (§2)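 Ascites Sarcoma 180 (1 × 10^7 cells) implanted into ICR mice, six per group; compound in saline ip once daily days 1-5; sacrifice on day 7; total packed cell volume (ascites volume × PCV) compared with controls as T/C %; mortality recorded.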

[2] = Ratio of compound LD50 to streptozotocin LD50 for JCL-ICR mouse; assay type: ADME, organism-based; settings: in vivo
Pseudomonas fluorescens = experiment: Antibacterial activity against Pseudomonas fluorescens NIHJ B-254 assessed as growth inhibition after 18 hrs by broth dilution method; assay type: functional; settings: NIHJ B-254, 18 h; procedure, shortened: as §1
[3] = (§3) Acute toxicity in ip dosed JCL-ICR mouse assessed as animal death; assay type: organism-based; settings: JCL-ICR, in vivo
Procedure, shortened: (§4)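 Groups of ten female JCL-ICR mice given single ip dose in physiological saline; deaths followed over 7 days; LD50 (and LD10) derived by Litchfield–Wilcoxon method.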

Mus musculus [4] = experiment: as §3; assay type: organism-based; settings: in vivo; procedure, shortened: as §4
Proteus vulgaris = experiment: Antibacterial activity against Proteus vulgaris AHU 1469 assessed as growth inhibition after 18 hrs by broth dilution method; assay type: functional; settings: AHU 1469, 18 h; procedure, shortened: as §1
Salmonella typhi = experiment: Antibacterial activity against Salmonella typhi IFM 3020 assessed as growth inhibition after 18 hrs by broth dilution method; assay type: functional, Salmonella enterica subsp. enterica serovar Typhi; settings: Salmonella enterica, IFM 3020, 18 h
Procedure, shortened: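 Twofold serial dilutions in heart infusion broth; inoculum from 24 h heart infusion broth culture diluted 100-fold in physiological saline; tubes incubated 30 °C for 18 h; MIC (µg/ml) = lowest level giving complete growth inhibition.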

Rattus norvegicus [5] = experiment: Diabetogenic activity in iv dosed Wistar rat assessed as increase in blood sugar level administered as single dose by glucose oxidase method; assay type: ADME, organism-based; settings: in vivo
Procedure, shortened: (§5)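 Male Wistar rats, about 200 g, five per group, fasted 16 h. Single iv dose into the femoral vein in physiological saline, equimolar across compounds. Caudal-vein blood sampled at set times over 24 h. Sugar measured by glucose oxidase.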

[6] = Antitumor activity against mouse S180A allografted in ICR mouse assessed as tumor growth at 100 mg/kg, ip qd for 5 days measured on day 7 relative to control; assay type: functional; settings: route intraperitoneal
Procedure, shortened: (§6)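 Ascites Sarcoma 180 (1 × 10^7 cells) implanted into ICR mice, six animals per group. Five daily ip injections in saline (days 1–5). Sacrificed day 7. T/C % computed from total packed cell volume (ascites volume × PCV) vs controls. Grades: 100-66 = -, 65-41 = +, 40-11 = ++, 10-0 = +++.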

Staphylococcus aureus = experiment: Antibacterial activity against Staphylococcus aureus FDA 209P JC-1 assessed as growth inhibition after 18 hrs by broth dilution method; assay type: functional; settings: FDA 209P JC-1, 18 h; procedure, shortened: as §1
Shigella sonnei = experiment: Antibacterial activity against Shigella sonnei assessed as growth inhibition after 18 hrs by broth dilution method; assay type: functional; procedure, shortened: as §1
Klebsiella pneumoniae = experiment: Antibacterial activity against Klebsiella pneumoniae ATCC 10031 assessed as growth inhibition after 18 hrs by broth dilution method; assay type: functional; settings: ATCC 10031, 18 h; procedure, shortened: as §1
Mus musculus [7] = experiment: Toxicity in BDF1 mouse allografted with mouse L1210 cells assessed as mortality at 50 mg/kg, ip qd for 5 days; assay type: organism-based; design: dose 50 mg/kg, route intraperitoneal; settings: in vivo, 120 h
Procedure, shortened: (§7)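 L1210 (1 × 10^5 cells) implanted into BDF1 mice, six per group; compound in saline ip once daily days 1-5; effect read as % increase in life span, ILS = [(treated life span/control life span) − 1] × 100.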

Mus musculus [8] = experiment: Ratio of compound LD10 to streptozotocin LD10 for JCL-ICR mouse; assay type: ADME, organism-based; settings: in vivo
L1210 [9] = experiment: Antitumor activity against mouse L1210 cells allografted in BDF1 mouse assessed as increase in host lifespan at 50 mg/kg, ip qd for 5 days relative to control; assay type: functional; settings: 120 h, route intraperitoneal; procedure, shortened: as §7
Enterococcus faecalis = experiment: Antibacterial activity against Streptococcus faecalis ATCC 10541 assessed as growth inhibition after 18 hrs by broth dilution method; assay type: functional; settings: ATCC 10541, 18 h; procedure, shortened: as §1
Micrococcus luteus = experiment: Antibacterial activity against Sarcina lutea ATCC 9341 assessed as growth inhibition after 18 hrs by broth dilution method; assay type: functional; settings: ATCC 9341, 18 h; procedure, shortened: as §1
[10] = Antitumor activity against mouse S180A allografted in ICR mouse assessed as tumor growth at 50 mg/kg, ip qd for 5 days measured on day 7 relative to control; assay type: functional; settings: route intraperitoneal; procedure, shortened: as §6
Mus musculus [11] = experiment: Toxicity in ICR mouse allografted with mouse S180A assessed as mortality at 50 mg/kg, ip qd for 5 days; assay type: organism-based; design: dose 50 mg/kg, route intraperitoneal; settings: in vivo, 120 h; procedure, shortened: as §2
L1210 [12] = experiment: Antitumor activity against mouse L1210 cells allografted in BDF1 mouse assessed as increase in host lifespan at 125 mg/kg, ip qd for 5 days relative to control; assay type: functional; settings: 120 h, route intraperitoneal; procedure, shortened: as §7
Mus musculus [13] = experiment: Toxicity in BDF1 mouse allografted with mouse L1210 cells assessed as mortality at 125 mg/kg, ip qd for 5 days; assay type: organism-based; design: dose 125 mg/kg, route intraperitoneal; settings: in vivo, 120 h; procedure, shortened: as §7
Rattus norvegicus [14] = experiment: Diabetogenic activity in Wistar rat assessed as increase in blood sugar level at 65 mg/kg, iv administered as single dose by glucose oxidase method; assay type: ADME, organism-based; design: dose 65 mg/kg, route intravenous; settings: in vivo; procedure, shortened: as §5
L1210 [15] = experiment: Antitumor activity against mouse L1210 cells allografted in BDF1 mouse assessed as increase in host lifespan at 200 mg/kg, ip qd for 5 days relative to control; assay type: functional; settings: 120 h, route intraperitoneal; procedure, shortened: as §7
Mus musculus [16] = experiment: Toxicity in BDF1 mouse allografted with mouse L1210 cells assessed as mortality at 200 mg/kg, ip qd for 5 days; assay type: organism-based; design: dose 200 mg/kg, route intraperitoneal; settings: in vivo, 120 h; procedure, shortened: as §7
Mus musculus [17] = experiment: Toxicity in ICR mouse allografted with mouse S180A assessed as mortality at 25 mg/kg, ip qd for 5 days; assay type: organism-based; design: dose 25 mg/kg, route intraperitoneal; settings: in vivo, 120 h; procedure, shortened: as §2
Mus musculus [18] = experiment: Toxicity in BDF1 mouse allografted with mouse L1210 cells assessed as mortality at 100 mg/kg, ip qd for 5 days; assay type: organism-based; design: dose 100 mg/kg, route intraperitoneal; settings: in vivo, 120 h; procedure, shortened: as §7
Rattus norvegicus [19] = experiment: Diabetogenic activity in Wistar rat assessed as increase in blood sugar level at 20 mg/kg, ip qd for 1 month measured 24 hrs last drug dosage by glucose oxidase method; assay type: ADME, organism-based; design: dose 20 mg/kg, route intraperitoneal; settings: in vivo
Procedure, shortened: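 Male Wistar rats, about 150 g, five per group. Drug in physiological saline given ip qd on days 1–30. Blood drawn 24 h after the last dose. Sugar measured by glucose oxidase.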

L1210 [20] = experiment: Antitumor activity against mouse L1210 cells allografted in ip dosed BDF1 mouse assessed as 30% increase in host lifespan administered for qd for 5 days; assay type: functional
[21] = Acute toxicity in iv dosed dog; assay type: organism-based, Canis lupus familiaris; settings: in vivo
Mus musculus [22] = experiment: Toxicity in ip dosed BDF1 mouse allografted with mouse L1210 cells assessed as optimal dose required for mortality administered qd for 5 days; assay type: organism-based; settings: in vivo, 120 h
[23] = Antitumor activity against mouse S180A allografted in ICR mouse assessed as tumor growth at 25 mg/kg, ip qd for 5 days measured on day 7 relative to control; assay type: functional; settings: route intraperitoneal; procedure, shortened: as §6
[24] = Antitumor activity against mouse S180A cells allografted in ip dosed ICR mouse administered qd for 5 days; assay type: functional; settings: 120 h; procedure, shortened: as §6
L1210 [25] = experiment: Antitumor activity against mouse L1210 cells allografted in BDF1 mouse assessed as increase in host lifespan at 100 mg/kg, ip qd for 5 days relative to control; assay type: functional; settings: 120 h, route intraperitoneal; procedure, shortened: as §7
[26] = Acute toxicity in iv dosed mouse; assay type: organism-based; settings: in vivo
[27] = Therapeutic index, ratio of LD10 for JCL-ICR mouse to ED90 for mouse S180A cells allografted in ICR mouse; settings: read-out: TI

| SMILES | MIC (Bacillus subtilis) | MIC (Escherichia coli) | selectivity ratio [2] | MIC (Pseudomonas fluorescens) | LD50 [3] | LD10 (Mus musculus [4]) | MIC (Proteus vulgaris) | MIC (Salmonella typhi) | Activity (Rattus norvegicus [5]) | MIC (Staphylococcus aureus) | MIC (Shigella sonnei) | MIC (Klebsiella pneumoniae) | Activity (Mus musculus [7]) | Ratio (Mus musculus [8]) | ILS at 50 mg/kg (L1210 [9]) | MIC (Enterococcus faecalis) | MIC (Micrococcus luteus) | T/C [10] | Activity (Mus musculus [11]) | further results |
| --- | --- | --- | --- | --- | --- | --- | --- | --- | --- | --- | --- | --- | --- | --- | --- | --- | --- | --- | --- | --- |
| CCN(N=O)C(=O)N[C@H]1[C@H](OC)O[C@H](CO)[C@@H](O)[C@@H]1O | > 1000 µg/mL | > 1000 µg/mL | 2 | > 1000 µg/mL | 1700 mg/kg | 1380 mg/kg | > 1000 µg/mL | > 1000 µg/mL | Non-toxic | > 1000 µg/mL | > 1000 µg/mL | > 1000 µg/mL | Non-toxic | 2 | 14% | > 1000 µg/mL | > 1000 µg/mL | – | – | Activity (Mus musculus [1]): Non-toxic; T/C [6]: 65% |
| CCO[C@H]1O[C@H](CO)[C@@H](O)[C@H](O)[C@H]1NC(=O)N(C)N=O | > 1000 µg/mL | > 1000 µg/mL | 2 | > 1000 µg/mL | 2050 mg/kg | 2000 mg/kg | > 1000 µg/mL | > 1000 µg/mL | Non-toxic | > 1000 µg/mL | > 1000 µg/mL | > 1000 µg/mL | – | 2 | – | > 1000 µg/mL | > 1000 µg/mL | 38% | Non-toxic | ILS at 125 mg/kg (L1210 [12]): 64%; Activity (Mus musculus [13]): Non-toxic |
| CN(N=O)C(=O)N[C@@H](C=O)[C@@H](O)[C@H](O)[C@H](O)CO [STREPTOZOCIN] | 12.5 µg/mL (≈ 0.0471 mM) | 12.5 µg/mL (≈ 0.0471 mM) | – | 6.3 µg/mL (≈ 0.0238 mM) | 360 mg/kg | 235 mg/kg | 0.4 µg/mL (≈ 0.00151 mM) | > 200 µg/mL | – | 1.6 µg/mL (≈ 0.00603 mM) | > 200 µg/mL | > 200 µg/mL | Non-toxic | – | 44% | – | > 200 µg/mL | 26% | Non-toxic | Activity (Rattus norvegicus [14]): Toxic; ILS at 200 mg/kg (L1210 [15]): 0%; Activity (Mus musculus [16]): Non-toxic; Activity (Mus musculus [17]): Non-toxic; Activity (Mus musculus [18]): Non-toxic; Activity (Rattus norvegicus [19]): Toxic; Activity (L1210 [20]): 23 mg/kg/day; LD50 [21]: 50 mg/kg; Activity (Mus musculus [22]): 100 mg/kg/day; T/C [23]: 40%; ED90 [24]: 90 mg/kg/day; ILS at 100 mg/kg (L1210 [25]): 76%; LD50 [26]: 275 mg/kg; selectivity ratio [27]: 2.6 |
